In ChEMBL document CHEMBL1649165, “Activity profile in vitro of micafungin against Spanish clinical isolates of common and emerging species of yeasts and molds” (2009):
In brackets after ≈: the same amount, converted by molar mass.

Legend:
Type in all cases: functional
[1] = system: Cladophialophora bantiana; test: Antimicrobial activity against Cladophialophora bantiana by broth microdilution method
Method in brief: (§1)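 Clinical mould isolates, tested by broth microdilution using the AFST-EUCAST reference method for filamentous fungi. For echinocandins, the endpoint was the minimum effective concentration: the lowest drug concentration giving aberrant hyphal growth, read with an inverted microscope.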

Trichosporon domesticum = test: Antimicrobial activity against Trichosporon mycotoxinivorans by broth microdilution method; conditions: Apiotrichum domesticum
Method in brief: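 Spanish human clinical isolates were tested as nonfermentative yeasts by broth microdilution. The method strictly followed the EUCAST recommendations, with a minor modification to improve growth, and the read-out was the MIC.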

[2] = system: Scopulariopsis brevicaulis; test: Antimicrobial activity against Scopulariopsis brevicaulis by broth microdilution method
Method in brief: (§2)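 Filamentous fungus clinical isolates tested by the AFST-EUCAST reference broth microdilution method for moulds. For echinocandins, the endpoint was the minimum effective concentration: the lowest drug concentration giving aberrant hyphal growth, read with an inverted microscope.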

Scedosporium apiospermum = test: Antimicrobial activity against Scedosporium apiospermum by broth microdilution method; method in brief: as §2
Ustilago = test: Antimicrobial activity against Ustilago spp by broth microdilution method
Saksenaea vasiformis = test: Antimicrobial activity against Saksenaea vasiformis by broth microdilution method; method in brief: as §2
Naganishia albida = test: Antimicrobial activity against Cryptococcus albidus by broth microdilution method
Method in brief: (§3)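 Clinical isolates of nonfermentative yeasts, tested by broth microdilution following EUCAST recommendations. The only change from that method was a minor modification to improve growth.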

Aspergillus = test: Antimicrobial activity against Aspergillus spp. by broth microdilution method; method in brief: as §1
Rhizomucor = test: Antimicrobial activity against Rhizomucor spp.by broth microdilution method; method in brief: as §2
Trichosporon asahii = test: Antimicrobial activity against Trichosporon asahii by broth microdilution method
Method in brief: (§4)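 Nonfermentative yeast clinical isolates (Rhodotorula, Trichosporon) tested by broth microdilution. The EUCAST yeast recommendations were followed strictly, with one minor modification to improve growth. MIC was read as the endpoint.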

Debaryomyces hansenii = test: Antimicrobial activity against Candida famata by broth microdilution method
Method in brief: (§5)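 Clinical isolates from human patients, tested by broth microdilution using the AFST-EUCAST reference procedure for fermentative yeasts. The MIC was read per that reference method.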

Trichosporon jirovecii = test: Antimicrobial activity against Trichosporon jirovecii by broth microdilution method; conditions: Cutaneotrichosporon jirovecii; method in brief: as §4
Coprinellus domesticus = test: Antimicrobial activity against Hormographiella verticillata by broth microdilution method; method in brief: as §2
Acremonium sp. = test: Antimicrobial activity against Acremonium sp.by broth microdilution method; method in brief: as §1
Cladosporium = test: Antimicrobial activity against Cladosporium spp. by broth microdilution method; method in brief: as §1
Trichosporon inkin = test: Antimicrobial activity against Trichosporon inkin by broth microdilution method; method in brief: as §4
Lichtheimia corymbifera = test: Antimicrobial activity against Mycocladus corymbiferus by broth microdilution method; method in brief: as §2
Lecythophora hoffmannii = test: Antimicrobial activity against Lecythophora hoffmannii by broth microdilution method; conditions: Coniochaeta hoffmannii; method in brief: as §2
Phialemonium curvatum = test: Antimicrobial activity against Phialemonium curvatum by broth microdilution method; conditions: Thyridium curvatum; method in brief: as §2
[3] = Antimicrobial activity against Hormographiella aspergillata by broth microdilution method; conditions: Coprinopsis cinerea; method in brief: as §2
Paecilomyces lilacinus = test: Antimicrobial activity against Paecilomyces lilacinus by broth microdilution method; conditions: Purpureocillium lilacinum; method in brief: as §2
Exophiala jeanselmei = test: Antimicrobial activity against Exophiala jeanselmei by broth microdilution method
Pichia kudriavzevii = test: Antimicrobial activity against Candida krusei by broth microdilution method; method in brief: as §5
Saccharomyces cerevisiae = test: Antimicrobial activity against Saccharomyces cerevisiae by broth microdilution method
Candida orthopsilosis = test: Antimicrobial activity against Candida orthopsilosis by broth microdilution method; conditions: Lodderomyces orthopsilosis; method in brief: as §5
[Candida] zeylanoides = Antimicrobial activity against Candida zeylanoides by broth microdilution method; conditions: Dujonia zeylanoides; method in brief: as §5
Trichosporon = test: Antimicrobial activity against Trichosporon spp. by broth microdilution method; method in brief: as §4
Beauveria bassiana = test: Antimicrobial activity against Beauveria bassiana by broth microdilution method; method in brief: as §1
Candida metapsilosis = test: Antimicrobial activity against Candida metapsilosis by broth microdilution method; conditions: Lodderomyces metapsilosis; method in brief: as §5
[4] = system: Cunninghamella bertholletiae; test: Antimicrobial activity against Cunninghamella bertholletiae by broth microdilution method; method in brief: as §1
Candida tropicalis = test: Antimicrobial activity against Candida tropicalis by broth microdilution method; method in brief: as §5
Fennellia nivea = test: Antimicrobial activity against Aspergillus niveus by broth microdilution method; method in brief: as §1
[5] = system: Cryptococcus deneoformans; test: Antimicrobial activity against Cryptococcus neoformans var. neoformans by broth microdilution method; method in brief: as §3
Aspergillus versicolor = test: Antimicrobial activity against Aspergillus versicolor by broth microdilution method; method in brief: as §1
Exophiala dermatitidis = test: Antimicrobial activity against Exophiala dermatitidis by broth microdilution method
Fusarium solani = test: Antimicrobial activity against Fusarium solani by broth microdilution method; method in brief: as §2
Neurospora sitophila = test: Antimicrobial activity against Chrysonilia sitophila by broth microdilution method; method in brief: as §1
Pichia norvegensis = test: Antimicrobial activity against Candida norvegensis by broth microdilution method; method in brief: as §5
Aspergillus ustus = test: Antimicrobial activity against Aspergillus ustus by broth microdilution method; method in brief: as §1
Clavispora lusitaniae = test: Antimicrobial activity against Candida lusitaniae by broth microdilution method; method in brief: as §5
Mucor = test: Antimicrobial activity against Mucor spp.by broth microdilution method; method in brief: as §2
[6] = system: Kazachstania pintolopesii; test: Antimicrobial activity against Candida pintolopesii by broth microdilution method; conditions: Arxiozyma pintolopesii; method in brief: as §5
Candida albicans = test: Antimicrobial activity against Candida albicans by broth microdilution method; method in brief: as §5
Scytalidium hyalinum = test: Antimicrobial activity against Scytalidium hyalinum by broth microdilution method; conditions: Neoscytalidium hyalinum; method in brief: as §2

CC[C@@H]([C@H](C)O)n1ncn(-c2ccc(N3CCN(c4ccc(OC[C@@H]5CO[C@@](Cn6cncn6)(c6ccc(F)cc6F)C5)cc4)CC3)cc2)c1=O [POSACONAZOLE]
MIC50 [1]: 0.06 µg/mL (≈ 0.0856 µM)
MIC90 [1]: > 8 µg/mL
MIC50 (Trichosporon domesticum): 0.25 µg/mL (≈ 0.357 µM)
MIC90 (Trichosporon domesticum): > 8 µg/mL
MIC50 [2]: 4 µg/mL (≈ 5.71 µM)
MIC90 [2]: > 8 µg/mL
MIC50 (Scedosporium apiospermum): 1 µg/mL (≈ 1.43 µM)
MIC90 (Scedosporium apiospermum): 8 µg/mL (≈ 11.4 µM)
MIC50 (Ustilago): 0.25 µg/mL (≈ 0.357 µM)
MIC90 (Ustilago): > 8 µg/mL
MIC50 (Saksenaea vasiformis): 4 µg/mL (≈ 5.71 µM)
MIC90 (Saksenaea vasiformis): > 8 µg/mL
MIC50 (Naganishia albida): 0.25 µg/mL (≈ 0.357 µM)
MIC90 (Naganishia albida): > 8 µg/mL
MIC50 (Aspergillus): 0.12 µg/mL (≈ 0.171 µM)
MIC90 (Aspergillus): > 8 µg/mL
MIC50 (Rhizomucor): 4 µg/mL (≈ 5.71 µM)
MIC90 (Rhizomucor): > 8 µg/mL
MIC50 (Trichosporon asahii): 0.25 µg/mL (≈ 0.357 µM)
MIC90 (Trichosporon asahii): > 8 µg/mL
MIC50 (Debaryomyces hansenii): 0.03 µg/mL (≈ 0.0428 µM)
MIC90 (Debaryomyces hansenii): > 8 µg/mL
MIC50 (Trichosporon jirovecii): 0.25 µg/mL (≈ 0.357 µM)
MIC90 (Trichosporon jirovecii): > 8 µg/mL
MIC50 (Coprinellus domesticus): 4 µg/mL (≈ 5.71 µM)
MIC90 (Coprinellus domesticus): > 8 µg/mL
MIC50 (Acremonium sp.): 8 µg/mL (≈ 11.4 µM)
MIC90 (Acremonium sp.): > 16 µg/mL
MIC50 (Cladosporium): 0.06 µg/mL (≈ 0.0856 µM)
MIC90 (Cladosporium): > 8 µg/mL
MIC50 (Trichosporon inkin): 0.06 µg/mL (≈ 0.0856 µM)
MIC90 (Trichosporon inkin): 0.12 µg/mL (≈ 0.171 µM)
MIC50 (Lichtheimia corymbifera): 0.5 µg/mL (≈ 0.713 µM)
MIC90 (Lichtheimia corymbifera): > 8 µg/mL
MIC50 (Lecythophora hoffmannii): 0.06 µg/mL (≈ 0.0856 µM)
MIC90 (Lecythophora hoffmannii): > 8 µg/mL
MIC50 (Phialemonium curvatum): 4 µg/mL (≈ 5.71 µM)
MIC90 (Phialemonium curvatum): > 8 µg/mL
MIC50 [3]: 4 µg/mL (≈ 5.71 µM)
MIC90 [3]: > 8 µg/mL
MIC50 (Paecilomyces lilacinus): 0.25 µg/mL (≈ 0.357 µM)
MIC90 (Paecilomyces lilacinus): 0.5 µg/mL (≈ 0.713 µM)
MIC50 (Exophiala jeanselmei): 0.06 µg/mL (≈ 0.0856 µM)
MIC90 (Exophiala jeanselmei): > 8 µg/mL
MIC50 (Pichia kudriavzevii): 0.12 µg/mL (≈ 0.171 µM)
MIC90 (Pichia kudriavzevii): 0.25 µg/mL (≈ 0.357 µM)
MIC50 (Saccharomyces cerevisiae): 0.25 µg/mL (≈ 0.357 µM)
MIC90 (Saccharomyces cerevisiae): 0.5 µg/mL (≈ 0.713 µM)
MIC50 (Candida orthopsilosis): 0.03 µg/mL (≈ 0.0428 µM)
MIC90 (Candida orthopsilosis): > 8 µg/mL
MIC50 ([Candida] zeylanoides): 0.03 µg/mL (≈ 0.0428 µM)
MIC90 ([Candida] zeylanoides): > 8 µg/mL
MIC50 (Trichosporon): 0.25 µg/mL (≈ 0.357 µM)
MIC90 (Trichosporon): > 8 µg/mL
MIC50 (Beauveria bassiana): 4 µg/mL (≈ 5.71 µM)
MIC90 (Beauveria bassiana): > 8 µg/mL
MIC50 (Candida metapsilosis): 0.03 µg/mL (≈ 0.0428 µM)
MIC90 (Candida metapsilosis): > 8 µg/mL
MIC50 [4]: 4 µg/mL (≈ 5.71 µM)
MIC90 [4]: > 8 µg/mL
MIC50 (Candida tropicalis): 0.02 µg/mL (≈ 0.0285 µM)
MIC90 (Candida tropicalis): 0.03 µg/mL (≈ 0.0428 µM)
MIC50 (Fennellia nivea): 0.12 µg/mL (≈ 0.171 µM)
MIC90 (Fennellia nivea): > 8 µg/mL
MIC50 [5]: 0.12 µg/mL (≈ 0.171 µM)
MIC90 [5]: 0.5 µg/mL (≈ 0.713 µM)
MIC50 (Aspergillus versicolor): 0.25 µg/mL (≈ 0.357 µM)
MIC90 (Aspergillus versicolor): 0.5 µg/mL (≈ 0.713 µM)
MIC50 (Exophiala dermatitidis): 0.06 µg/mL (≈ 0.0856 µM)
MIC90 (Exophiala dermatitidis): > 8 µg/mL
MIC50 (Fusarium solani): > 8 µg/mL
MIC90 (Fusarium solani): > 8 µg/mL
MIC50 (Neurospora sitophila): 4 µg/mL (≈ 5.71 µM)
MIC90 (Neurospora sitophila): > 8 µg/mL
MIC50 (Pichia norvegensis): 0.03 µg/mL (≈ 0.0428 µM)
MIC90 (Pichia norvegensis): > 8 µg/mL
MIC50 (Aspergillus ustus): 0.12 µg/mL (≈ 0.171 µM)
MIC90 (Aspergillus ustus): > 8 µg/mL
MIC50 (Clavispora lusitaniae): 0.02 µg/mL (≈ 0.0285 µM)
MIC90 (Clavispora lusitaniae): 0.02 µg/mL (≈ 0.0285 µM)
MIC50 (Mucor): 4 µg/mL (≈ 5.71 µM)
MIC90 (Mucor): > 8 µg/mL
MIC50 [6]: 0.03 µg/mL (≈ 0.0428 µM)
MIC90 [6]: > 8 µg/mL
MIC50 (Candida albicans): 0.02 µg/mL (≈ 0.0285 µM)
MIC90 (Candida albicans): 0.02 µg/mL (≈ 0.0285 µM)
MIC50 (Scytalidium hyalinum): 0.06 µg/mL (≈ 0.0856 µM)
MIC90 (Scytalidium hyalinum): > 8 µg/mL
